From ChEMBL document CHEMBL5058577, “EUbOPEN Chemogenomics Library 2 (Multiplex)” (2022)

System: HEK-293T
Assay: Multiplex assay against HEK293T
Assay type: toxicity, cell-based
Conditions: human
Method in brief: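 Four dyes were applied at seeding to live cells: Hoechst33342, BioTracker Green Microtubule Cytoskeleton Dye, MitoTracker Red and Annexin V Alexa Fluor 680. Imaging after compound addition used a CQ1 microscope at 37°C and 5% CO2. CellPathfinder machine-learning gating then sorted cells into Hoechst high-intensity objects or normal cells, normal cells into healthy, pyknosed or fragmented nuclei, and pyknosed cells into mitotic or apoptotic, with tubulin, mitochondrial-mass and membrane-permeability phenotypes given as per cents of healthy-nucleus cells.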

[1] = 12 h, 1 µM, compound concentration 1 uM, replicate 1
[2] = 12 h, 1 µM, compound concentration 1 uM, replicate 2
[3] = 12 h, 10 µM, compound concentration 10 uM, replicate 1
[4] = 12 h, 10 µM, compound concentration 10 uM, replicate 2
[5] = 24 h, 1 µM, compound concentration 1 uM, replicate 1
[6] = 24 h, 1 µM, compound concentration 1 uM, replicate 2
[7] = 24 h, 10 µM, compound concentration 10 uM, replicate 1
[8] = 24 h, 10 µM, compound concentration 10 uM, replicate 2
[9] = 48 h, 1 µM, compound concentration 1 uM, replicate 1
[10] = 48 h, 1 µM, compound concentration 1 uM, replicate 2
[11] = 48 h, 10 µM, compound concentration 10 uM, replicate 1
[12] = 48 h, 10 µM, compound concentration 10 uM, replicate 2

Br.CS(=O)(=O)Nc1c(O)ccc2c1CCCC2C1=NCCN1 (stereo not given)
Population Apoptotic (%) [1]: 40%
Population Fragmented Nuclei (%) [1]: 7%
Population Healthy Nuclei (%) [1]: 80%
Population Hoechst High Intensity Objects (%) [1]: 5%
Population Membrane Permeable-Phenotype (%) [1]: 0%
Population Mitochondria Different-Phenotype (%) [1]: 45%
Population Mitotic Cells (%) [1]: 59%
Population Normal (%) [1]: 94%
Population Pyknosed Nuclei (%) [1]: 12%
Population Tubulin-Different-Phenotype (%) [1]: 26%
Total Cell Count [1]: 407
Population Apoptotic (%) [2]: 43%
Population Fragmented Nuclei (%) [2]: 5%
Population Healthy Nuclei (%) [2]: 81%
Population Hoechst High Intensity Objects (%) [2]: 8%
Population Mitochondria Different-Phenotype (%) [2]: 52%
Population Mitotic Cells (%) [2]: 56%
Population Normal (%) [2]: 91%
Population Tubulin-Different-Phenotype (%) [2]: 18%
Total Cell Count [2]: 334
Population Apoptotic (%) [3]: 48%
Population Fragmented Nuclei (%) [3]: 8%
Population Healthy Nuclei (%) [3]: 76%
Population Hoechst High Intensity Objects (%) [3]: 12%
Population Membrane Permeable-Phenotype (%) [3]: 0%
Population Mitochondria Different-Phenotype (%) [3]: 60%
Population Mitotic Cells (%) [3]: 52%
Population Normal (%) [3]: 87%
Population Pyknosed Nuclei (%) [3]: 14%
Population Tubulin-Different-Phenotype (%) [3]: 33%
Total Cell Count [3]: 381
Population Apoptotic (%) [4]: 55%
Population Fragmented Nuclei (%) [4]: 6%
Population Healthy Nuclei (%) [4]: 79%
Population Hoechst High Intensity Objects (%) [4]: 14%
Population Mitochondria Different-Phenotype (%) [4]: 67%
Population Mitotic Cells (%) [4]: 44%
Population Normal (%) [4]: 85%
Population Tubulin-Different-Phenotype (%) [4]: 26%
Total Cell Count [4]: 292
Population Apoptotic (%) [5]: 38%
Population Fragmented Nuclei (%) [5]: 10%
Population Healthy Nuclei (%) [5]: 79%
Population Hoechst High Intensity Objects (%) [5]: 5%
Population Membrane Permeable-Phenotype (%) [5]: 1%
Population Mitochondria Different-Phenotype (%) [5]: 34%
Population Mitotic Cells (%) [5]: 61%
Population Normal (%) [5]: 94%
Population Pyknosed Nuclei (%) [5]: 10%
Population Tubulin-Different-Phenotype (%) [5]: 21%
Total Cell Count [5]: 549
Population Apoptotic (%) [6]: 55%
Population Fragmented Nuclei (%) [6]: 6%
Population Healthy Nuclei (%) [6]: 80%
Population Hoechst High Intensity Objects (%) [6]: 8%
Population Membrane Permeable-Phenotype (%) [6]: 0%
Population Mitochondria Different-Phenotype (%) [6]: 41%
Population Mitotic Cells (%) [6]: 44%
Population Normal (%) [6]: 91%
Population Pyknosed Nuclei (%) [6]: 13%
Population Tubulin-Different-Phenotype (%) [6]: 17%
Total Cell Count [6]: 387
Population Apoptotic (%) [7]: 30%
Population Fragmented Nuclei (%) [7]: 11%
Population Healthy Nuclei (%) [7]: 75%
Population Hoechst High Intensity Objects (%) [7]: 6%
Population Membrane Permeable-Phenotype (%) [7]: 0%
Population Mitochondria Different-Phenotype (%) [7]: 40%
Population Mitotic Cells (%) [7]: 69%
Population Normal (%) [7]: 93%
Population Pyknosed Nuclei (%) [7]: 12%
Population Tubulin-Different-Phenotype (%) [7]: 23%
Total Cell Count [7]: 451
Population Apoptotic (%) [8]: 34%
Population Healthy Nuclei (%) [8]: 77%
Population Hoechst High Intensity Objects (%) [8]: 11%
Population Mitochondria Different-Phenotype (%) [8]: 46%
Population Mitotic Cells (%) [8]: 65%
Population Normal (%) [8]: 88%
Population Pyknosed Nuclei (%) [8]: 10%
Population Tubulin-Different-Phenotype (%) [8]: 21%
Total Cell Count [8]: 377
Population Apoptotic (%) [9]: 12%
Population Fragmented Nuclei (%) [9]: 14%
Population Healthy Nuclei (%) [9]: 78%
Population Hoechst High Intensity Objects (%) [9]: 4%
Population Membrane Permeable-Phenotype (%) [9]: 0%
Population Mitochondria Different-Phenotype (%) [9]: 20%
Population Mitotic Cells (%) [9]: 87%
Population Normal (%) [9]: 95%
Population Pyknosed Nuclei (%) [9]: 7%
Population Tubulin-Different-Phenotype (%) [9]: 14%
Total Cell Count [9]: 859
Population Apoptotic (%) [10]: 29%
Population Fragmented Nuclei (%) [10]: 11%
Population Hoechst High Intensity Objects (%) [10]: 6%
Population Mitochondria Different-Phenotype (%) [10]: 22%
Population Mitotic Cells (%) [10]: 70%
Population Normal (%) [10]: 93%
Population Pyknosed Nuclei (%) [10]: 9%
Population Tubulin-Different-Phenotype (%) [10]: 12%
Total Cell Count [10]: 532
Population Apoptotic (%) [11]: 34%
Population Fragmented Nuclei (%) [11]: 16%
Population Healthy Nuclei (%) [11]: 76%
Population Hoechst High Intensity Objects (%) [11]: 4%
Population Membrane Permeable-Phenotype (%) [11]: 1%
Population Mitochondria Different-Phenotype (%) [11]: 22%
Population Mitotic Cells (%) [11]: 65%
Population Normal (%) [11]: 95%
Population Pyknosed Nuclei (%) [11]: 6%
Population Tubulin-Different-Phenotype (%) [11]: 12%
Total Cell Count [11]: 671
Population Apoptotic (%) [12]: 48%
Population Fragmented Nuclei (%) [12]: 14%
Population Healthy Nuclei (%) [12]: 79%
Population Membrane Permeable-Phenotype (%) [12]: 0%
Population Mitochondria Different-Phenotype (%) [12]: 27%
Population Mitotic Cells (%) [12]: 51%
Population Pyknosed Nuclei (%) [12]: 5%
Population Tubulin-Different-Phenotype (%) [12]: 11%
Total Cell Count [12]: 584

COc1cccc2c1c(NS(=O)(=O)c1ccc(Cl)s1)nn2Cc1cccc(CNC(=O)C(C)(C)O)c1
Population Apoptotic (%) [1]: 31%
Population Fragmented Nuclei (%) [1]: 6%
Population Healthy Nuclei (%) [1]: 82%
Population Hoechst High Intensity Objects (%) [1]: 6%
Population Membrane Permeable-Phenotype (%) [1]: 0%
Population Mitochondria Different-Phenotype (%) [1]: 39%
Population Mitotic Cells (%) [1]: 68%
Population Normal (%) [1]: 93%
Population Pyknosed Nuclei (%) [1]: 10%
Population Tubulin-Different-Phenotype (%) [1]: 26%
Total Cell Count [1]: 469
Population Apoptotic (%) [2]: 34%
Population Fragmented Nuclei (%) [2]: 7%
Population Healthy Nuclei (%) [2]: 77%
Population Hoechst High Intensity Objects (%) [2]: 10%
Population Mitochondria Different-Phenotype (%) [2]: 52%
Population Mitotic Cells (%) [2]: 65%
Population Normal (%) [2]: 89%
Population Pyknosed Nuclei (%) [2]: 15%
Population Tubulin-Different-Phenotype (%) [2]: 23%
Total Cell Count [2]: 315
Population Apoptotic (%) [3]: 42%
Population Fragmented Nuclei (%) [3]: 6%
Population Healthy Nuclei (%) [3]: 80%
Population Hoechst High Intensity Objects (%) [3]: 7%
Population Membrane Permeable-Phenotype (%) [3]: 0%
Population Mitochondria Different-Phenotype (%) [3]: 51%
Population Mitotic Cells (%) [3]: 57%
Population Normal (%) [3]: 92%
Population Pyknosed Nuclei (%) [3]: 12%
Population Tubulin-Different-Phenotype (%) [3]: 38%
Total Cell Count [3]: 356
Population Apoptotic (%) [4]: 35%
Population Fragmented Nuclei (%) [4]: 5%
Population Healthy Nuclei (%) [4]: 78%
Population Hoechst High Intensity Objects (%) [4]: 11%
Population Mitochondria Different-Phenotype (%) [4]: 69%
Population Mitotic Cells (%) [4]: 65%
Population Normal (%) [4]: 88%
Population Pyknosed Nuclei (%) [4]: 16%
Population Tubulin-Different-Phenotype (%) [4]: 33%
Total Cell Count [4]: 280
Population Apoptotic (%) [5]: 26%
Population Fragmented Nuclei (%) [5]: 7%
Population Healthy Nuclei (%) [5]: 81%
Population Hoechst High Intensity Objects (%) [5]: 2%
Population Membrane Permeable-Phenotype (%) [5]: 0%
Population Mitochondria Different-Phenotype (%) [5]: 22%
Population Mitotic Cells (%) [5]: 73%
Population Normal (%) [5]: 97%
Population Pyknosed Nuclei (%) [5]: 11%
Population Tubulin-Different-Phenotype (%) [5]: 17%
Total Cell Count [5]: 617
Population Apoptotic (%) [6]: 44%
Population Fragmented Nuclei (%) [6]: 6%
Population Healthy Nuclei (%) [6]: 84%
Population Hoechst High Intensity Objects (%) [6]: 7%
Population Mitochondria Different-Phenotype (%) [6]: 37%
Population Mitotic Cells (%) [6]: 55%
Population Normal (%) [6]: 92%
Population Pyknosed Nuclei (%) [6]: 8%
Population Tubulin-Different-Phenotype (%) [6]: 15%
Total Cell Count [6]: 357
Population Apoptotic (%) [7]: 40%
Population Fragmented Nuclei (%) [7]: 10%
Population Healthy Nuclei (%) [7]: 73%
Population Hoechst High Intensity Objects (%) [7]: 5%
Population Membrane Permeable-Phenotype (%) [7]: 0%
Population Mitochondria Different-Phenotype (%) [7]: 34%
Population Mitotic Cells (%) [7]: 60%
Population Normal (%) [7]: 94%
Population Pyknosed Nuclei (%) [7]: 16%
Population Tubulin-Different-Phenotype (%) [7]: 23%
Total Cell Count [7]: 462
Population Fragmented Nuclei (%) [8]: 9%
Population Healthy Nuclei (%) [8]: 77%
Population Mitochondria Different-Phenotype (%) [8]: 46%
Population Pyknosed Nuclei (%) [8]: 12%
Population Tubulin-Different-Phenotype (%) [8]: 22%
Total Cell Count [8]: 384
Population Apoptotic (%) [9]: 16%
Population Fragmented Nuclei (%) [9]: 10%
Population Healthy Nuclei (%) [9]: 83%
Population Hoechst High Intensity Objects (%) [9]: 2%
Population Membrane Permeable-Phenotype (%) [9]: 0%
Population Mitochondria Different-Phenotype (%) [9]: 18%
Population Mitotic Cells (%) [9]: 83%
Population Normal (%) [9]: 97%
Population Pyknosed Nuclei (%) [9]: 6%
Population Tubulin-Different-Phenotype (%) [9]: 11%
Total Cell Count [9]: 1062
Population Apoptotic (%) [10]: 28%
Population Fragmented Nuclei (%) [10]: 11%
Population Membrane Permeable-Phenotype (%) [10]: 2%
Population Mitochondria Different-Phenotype (%) [10]: 21%
Population Mitotic Cells (%) [10]: 71%
Population Pyknosed Nuclei (%) [10]: 4%
Population Tubulin-Different-Phenotype (%) [10]: 10%
Total Cell Count [10]: 591
Population Apoptotic (%) [11]: 26%
Population Fragmented Nuclei (%) [11]: 16%
Population Healthy Nuclei (%) [11]: 72%
Population Hoechst High Intensity Objects (%) [11]: 4%
Population Membrane Permeable-Phenotype (%) [11]: 0%
Population Mitochondria Different-Phenotype (%) [11]: 25%
Population Mitotic Cells (%) [11]: 73%
Population Normal (%) [11]: 95%
Population Pyknosed Nuclei (%) [11]: 10%
Population Tubulin-Different-Phenotype (%) [11]: 16%
Total Cell Count [11]: 646
Population Apoptotic (%) [12]: 35%
Population Fragmented Nuclei (%) [12]: 8%
Population Healthy Nuclei (%) [12]: 83%
Population Mitochondria Different-Phenotype (%) [12]: 27%
Population Mitotic Cells (%) [12]: 65%
Population Pyknosed Nuclei (%) [12]: 7%
Population Tubulin-Different-Phenotype (%) [12]: 12%
Total Cell Count [12]: 550
